{"source": "paper PMC5969509", "about": "(Chemical Science, 2018)", "key": {"PHD2": {"system": "PHD2", "experiment": "3CBt capture", "assay_type": "binding, human"}, "PHD1": {"system": "PHD1", "experiment": "3CBt capture", "assay_type": "binding, human", "details": "protein 10 µM, 3CBt 26 µM, Coomassie SDS-PAGE"}, "PHD3": {"system": "PHD3", "experiment": "3CBt capture", "assay_type": "binding, human", "details": "3CBt 26 µM"}, "PHD2:HIF1-α complex": {"system": "PHD2:HIF1-α complex", "experiment": "3CBt capture of PHD:HIF1-α complex from RCC4 cell lysates", "assay_type": "binding", "details": "RCC4 cells in hypoxia, 3CBt 52 µM, western blot"}, "[1]": {"biological_target": "catalytic domain of PHD2 (residues 181–426, tPHD2) with N-terminal His-tag and C-terminal biotinylation (tPHD2_(HisBio)) (human) (UniProt Q9GZT9)", "sequence (Q9GZT9 181-426)": "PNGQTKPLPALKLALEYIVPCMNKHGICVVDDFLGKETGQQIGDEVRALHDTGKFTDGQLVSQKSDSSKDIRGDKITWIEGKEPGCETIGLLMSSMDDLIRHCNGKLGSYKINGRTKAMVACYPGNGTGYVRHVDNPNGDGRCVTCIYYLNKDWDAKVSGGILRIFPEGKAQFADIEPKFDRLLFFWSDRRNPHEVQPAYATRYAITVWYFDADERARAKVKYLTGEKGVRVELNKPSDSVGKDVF", "experiment": "BLI"}, "[2]": {"biological_target": "catalytic domain of PHD2 (residues 181–426, tPHD2) with N-terminal His-tag and C-terminal biotinylation (tPHD2_(HisBio)) (human) (UniProt Q9GZT9)", "experiment": "BLI", "remark": "listed apart in the source"}, "[3]": {"biological_target": "tPHD2HisBio (catalytic domain of PHD2, residues 181-426) (Homo sapiens, UniProt Q9GZT9)", "sequence (Q9GZT9 181-426)": "as above", "experiment": "Biolayer interferometry, tPHD2HisBio immobilised via C-terminal biotin", "assay_type": "binding", "in_short": "(§1)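 Recombinant protein (tPHD2HisBio or KDM4A) was expressed in E. coli BL21 (DE3) and loaded onto biosensors. Binding was measured by biolayer interferometry as cycles of association and dissociation across a dilution series of test peptide. A DMSO-only sensor included in each run was subtracted to correct for drift, and the traces were fitted globally.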"}, "tPHD2": {"biological_target": "tPHD2 (Homo sapiens, UniProt Q9GZT9)", "sequence (Q9GZT9 181-426)": "as above", "experiment": "Biolayer interferometry, tPHD2 immobilised via N-terminal His-tag", "assay_type": "binding", "details": "BLI; tPHD2 denatured chemically or thermally"}, "KDM4A": {"system": "KDM4A", "experiment": "Biolayer interferometry, binding to KDM4A", "set-up": "species or system human", "details": "BLI, 3-fold dilution series", "in_short": "as §1"}}, "note": "Where two headings read alike, the source gives them in different places. Positions of bridges follow the written chain, without caps; N, C: chain ends. Non-standard residues stand in square brackets, D forms with d. Residues, ends and D or L forms follow the SMILES beside them.", "data": [{"molecule": "DYVWL T DT W VL SRTCGSGSGSZ (sidechain bridge or staple) [3CBt]", "values": [{"measurement": "capture of endogenous PHD2 from Hep3B cell lysates", "setting": "PHD2; hypoxic (1% O2) Hep3B cells, western blot, 3CBt 13 µM", "value": "could be captured"}, {"measurement": "recovery of recombinant full-length PHD2", "setting": "PHD2; protein 10 µM, 3CBt 26 µM, Coomassie SDS-PAGE", "value": "recovered in a 3CBt-dependent manner"}, {"measurement": "recovery of isolated recombinant tPHD2", "setting": "PHD2; streptavidin magnetic beads, Coomassie SDS-PAGE, tPHD2 100 nM, 3CBt 520 nM", "value": "High levels of tPHD2 recovery"}, {"measurement": "capture of recombinant full length PHD1", "setting": "PHD1", "value": "able to capture"}, {"measurement": "capture of endogenous PHD3 from Hep3B cell lysates", "setting": "PHD3; hypoxic conditions, western blot", "value": "able to affinity purify"}, {"measurement": "capture of recombinant full length PHD3", "setting": "PHD3; protein 10 µM, Coomassie SDS-PAGE", "value": "able to capture"}, {"measurement": "co-purification of HIF1-α and PHDs at endogenous levels", "setting": "PHD2:HIF1-α complex", "value": "could co-purify HIF1-α and PHDs at endogenous levels"}]}, {"molecule": "C-terminal oxygen dependent domain (CODD), a fragment peptide of HIF1-α", "values": [{"measurement": "Kd", "setting": "[1]", "value": 6.3, "unit": "µM"}, {"measurement": "Kd", "setting": "[2]", "value": 5.2, "unit": "µM"}]}, {"molecule": "CC(C)C[C@@H]1NC(=O)[C@H](Cc2c[nH]c3ccccc23)NC(=O)[C@H](C(C)C)NC(=O)[C@@H](Cc2ccc(O)cc2)NC(=O)CSC[C@@H](C(N)=O)NC(=O)[C@H]([C@@H](C)O)NC(=O)[C@H](CCCNC(=N)N)NC(=O)[C@H](CO)NC(=O)[C@H](CC(C)C)NC(=O)[C@H](C(C)C)NC(=O)[C@H](Cc2c[nH]c3ccccc23)NC(=O)[C@H]([C@@H](C)O)NC(=O)[C@H](CC(=O)O)NC(=O)[C@H]([C@@H](C)O)NC1=O", "note": "[3C] ({CH2CO}-[dY]VWLTDTWVLSRTC-NH2; thioether N-14)", "values": [{"measurement": "Kd", "setting": "[3]", "value": 0.00027, "unit": "µM"}, {"measurement": "dissociative half-life t1/2", "setting": "[3]; BLI, C-terminal biotin immobilisation", "value": 1.13, "unit": "h"}, {"measurement": "binding to denatured tPHD2", "setting": "tPHD2", "value": "abolished"}, {"measurement": "binding to KDM4A", "setting": "KDM4A", "value": "almost no detectable binding"}]}]}
